Published values from different studies.
Compare with care: the assays were run in different laboratories.
CDK15: Cyclin-dependent kinase 15 (CDK15, Homo sapiens, UniProt Q96Q40)
WNK1: Serine/threonine-protein kinase WNK1 (WNK1, Homo sapiens, UniProt Q9H4A3)
MALT1: Mucosa-associated lymphoid tissue lymphoma translocation protein 1 (MALT1, Homo sapiens, UniProt Q9UDY8)

Compound | target | test | setting | measurement | value
O=[N+]([O-])c1cccc2[nH]c(CNc3nc(N4CCOCC4)nc4c3ncn4-c3ccsc3)nc12 | CDK15 | binding, competition with immobilised ligand | 10 µM | binding vs control | 47%
C[C@@H](NC(=O)[C@@H](N)Cc1ccc(O)cc1)C(=O)N[C@@H](Cc1ccccc1)C(=O)NCC(=O)N[C@@H](Cc1ccc(O)cc1)C(=O)N1CCC[C@H]1C(=O)N[C@@H](CCCCN)C(=O)N[C@@H](CSC1CC(=O)N(CCCCCNC(=O)c2ccc(C3=c4cc5c(cc4Oc4cc6c(cc43)C(CS(=O)(=O)[O-])=CC(C)(C)N6C)=[N+](C)C(C)(C)C=C5CS(=O)(=O)O)c(C(=O)O)c2)C1=O)C(N)=O (stereo partly shown) | Mu-type opioid receptor (Oprm1, Mus musculus, UniProt P42866) | binding | – | koff | 0.068 s⁻¹
[H]/N=C(/N)c1ccc(NCc2nc3cc(C(=O)N(CCC(=O)O)c4ccccn4)ccc3n2C)cc1 | Vitamin K-dependent protein C (PROC, Homo sapiens, UniProt P04070) | enzyme activity, inhibitor | 0.2 µM | inhibition | 16%
Fc1cccc(-n2cnc3c(NCc4nc5c(F)c(F)ccc5[nH]4)nc(N4CCOCC4)nc32)c1 | CDK15 | binding, competition with immobilised ligand | 10 µM | binding vs control | 20%
COc1ncccc1-c1cnn2ccc(N3CCN(C(=O)OC(C)C)CC3)nc12 | WNK1 | binding, competition with immobilised ligand | 1 µM | remaining binding | 74%
Nc1ncc(-c2nc(N3CCOCC3)nc(N3CCOCC3)n2)c(C(F)F)n1 | WNK1 | binding, competition with immobilised ligand | 10 µM | remaining binding | 57%
CCN(CC)CCCC[C@H](NC(=O)[C@H](CC(C)C)NC(=O)[C@H](C)NC(=O)[C@H](Cc1ccccc1)NC(=O)c1ccc(C(C)(C)C)cc1)C(=O)N[C@@H](CO)C(=O)OC | ATPase family AAA domain-containing protein 2B (ATAD2B, Homo sapiens, UniProt Q9ULI0) | thermal stability, DSF | 25 µM | ΔTm | 0 °C
COc1cc(Cl)c(C(=O)N[C@@H](CN[C@H]2CC[C@@H](N)CC2)Cc2ccc(C#N)cc2)cc1-c1ccc(CN[C@H](C)c2ccc(C)cc2)o1 | Serine/threonine-protein kinase Nek3 (NEK3, Homo sapiens, UniProt P51956) | enzyme activity, inhibitor | 1 µM | remaining activity | 107%
CN(CCN1CCC(OC(=O)Nc2ccccc2-c2ccccc2)CC1)C(=O)c1ccc(CN2CCC(C(N)=O)CC2)cc1 | Endothelin-1 receptor (EDNRA, Homo sapiens, UniProt P25101) | ligand displacement, radioligand | 1 µM | inhibition | 23%
CN(C)C(=O)COC(=O)Cc1ccc(OC(=O)c2ccc(NC(=N)N)cc2)cc1 | MALT1 | enzyme activity, inhibitor | 10 µM | inhibition | 48%
CCCCCn1nc(C(=O)N[C@H](C(N)=O)C(C)C)c2ccccc21 | Cannabinoid receptor 1 (CNR1, Homo sapiens, UniProt P21554) | calcium signal, agonist, fluorescence | – | Emax | 116%
CC(C)[C@H](NC(=O)OCc1ccccc1)C(=O)N[C@@H](CCCN=C(N)N)C(=O)N1CCC[C@H]1C(=O)N[C@@H](CCCN=C(N)N)C(=O)CF | MALT1 | enzyme activity, inhibitor | 10 nM | inhibition | 56%
Cc1nn(C)cc1-c1nc2c(N3CCN(Cc4ccc(Cl)cc4)CC3)c(Cl)cnc2[nH]1 | Phosphatidylinositol 4-phosphate 3-kinase C2 domain-containing subunit beta (PIK3C2B, Homo sapiens, UniProt O00750) | binding, competition with immobilised ligand | 1 µM | remaining binding | 100%
